Assay results taken from ChEMBL document CHEMBL2346629, “Discovery and characterization of novel allosteric FAK inhibitors” (Eur J Med Chem, 2013).

Columns and labels:
[1] = system: Proto-oncogene tyrosine-protein kinase receptor Ret (Homo sapiens), P07949 [V804L]; experiment: Inhibition of RET V804L mutant (unknown origin) using [gamma-33P]ATP assessed as residual activity at 3 uM
[2] = target: PAS domain-containing serine/threonine-protein kinase (Homo sapiens) (UniProt Q96RG2); experiment: Inhibition of PASK (unknown origin) using [gamma-33P]ATP assessed as residual activity at 3 uM
[3] = target: Serine/threonine-protein kinase PAK 4 (Homo sapiens) (UniProt O96013); experiment: Inhibition of PAK4 (unknown origin) using [gamma-33P]ATP assessed as residual activity at 3 uM
[4] = target: Serine/threonine-protein kinase PAK 1 (Homo sapiens) (UniProt Q13153); experiment: Inhibition of PAK1 (unknown origin) using [gamma-33P]ATP assessed as residual activity at 3 uM
[5] = target: Serine/threonine-protein kinase Nek3 (Homo sapiens) (UniProt P51956); experiment: Inhibition of NEK3 (unknown origin) using [gamma-33P]ATP assessed as residual activity at 3 uM
[6] = target: Ribosomal protein S6 kinase alpha-4 (Homo sapiens) (UniProt O75676); experiment: Inhibition of MSK2 (unknown origin) using [gamma-33P]ATP assessed as residual activity at 3 uM
[7] = target: Cyclin-dependent kinase 5/CDK5 activator 1 (Homo sapiens) (UniProt Q00535+Q15078); experiment: Inhibition of CDK5/p35 (unknown origin) using [gamma-33P]ATP assessed as residual activity at 3 uM; format: protein-complex assay
Procedure, shortened: (§1)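 Radiometric profiling across 288 kinases (261 wild-type, 27 mutant), run as an outsourced service. Inhibition read out as [gamma-33P]ATP incorporation into substrate.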

[8] = target: Calcium/calmodulin-dependent protein kinase kinase 2 (Homo sapiens) (UniProt Q96RR4); experiment: Inhibition of CAMKK2 (unknown origin) using [gamma-33P]ATP assessed as residual activity at 3 uM; procedure, shortened: as §1
[9] = target: Calcium/calmodulin-dependent protein kinase type 1D (Homo sapiens) (UniProt Q8IU85); experiment: Inhibition of CAMK1d (unknown origin) using [gamma-33P]ATP assessed as residual activity at 3 uM; procedure, shortened: as §1
[10] = system: Epidermal growth factor receptor (Homo sapiens), P00533 [L858R]; experiment: Inhibition of EGFR L858R mutant (unknown origin) using [gamma-33P]ATP assessed as residual activity at 3 uM; format: protein assay
Procedure, shortened: (§2)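 Reaction Biology HotSpot radiometric profiling panel of 288 kinases (261 wild-type, 27 mutant). Kinase activity was read out by incorporation of [γ-33P]ATP.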

[11] = system: Proto-oncogene tyrosine-protein kinase Src (Homo sapiens), P12931 [T341M]; experiment: Inhibition of c-Src T341M mutant (unknown origin) using [gamma-33P]ATP assessed as residual activity at 3 uM
[12] = target: Tyrosine-protein kinase ABL2 (Homo sapiens) (UniProt P42684); experiment: Inhibition of ABL2 (unknown origin) using [gamma-33P]ATP assessed as residual activity at 3 uM; procedure, shortened: as §1
[13] = target: Tyrosine-protein kinase ABL1 (Homo sapiens) (UniProt P00519); experiment: Inhibition of ABL1 (unknown origin) using [gamma-33P]ATP assessed as residual activity at 3 uM; procedure, shortened: as §1
[14] = system: Tyrosine-protein kinase ABL1 (Homo sapiens), P00519 [T315I]; experiment: Inhibition of ABL1 T315I mutant (unknown origin) using [gamma-33P]ATP assessed as residual activity at 3 uM; procedure, shortened: as §1
[15] = target: BDNF/NT-3 growth factors receptor (Homo sapiens) (UniProt Q16620); experiment: Inhibition of TRKB (unknown origin) using [gamma-33P]ATP assessed as residual activity at 3 uM
[16] = target: Serine/threonine-protein kinase Sgk2 (Homo sapiens) (UniProt Q9HBY8); experiment: Inhibition of SGK2 (unknown origin) using [gamma-33P]ATP assessed as residual activity at 3 uM
[17] = target: Ribosomal protein S6 kinase alpha-3 (Homo sapiens) (UniProt P51812); experiment: Inhibition of RSK2 (unknown origin) using [gamma-33P]ATP assessed as residual activity at 3 uM
[18] = target: Ribosomal protein S6 kinase alpha-2 (Homo sapiens) (UniProt Q15349); experiment: Inhibition of RSK3 (unknown origin) using [gamma-33P]ATP assessed as residual activity at 3 uM
[19] = target: Glycogen synthase kinase-3 alpha (Homo sapiens) (UniProt P49840); experiment: Inhibition of GSK3a (unknown origin) using [gamma-33P]ATP assessed as residual activity at 3 uM
Procedure, shortened: (§3)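 Radiometric kinase profiling service covering 288 kinases (261 wild-type, 27 mutant). Inhibition was read as incorporation from [γ-³³P]ATP.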

[20] = target: G protein-coupled receptor kinase 3 (Homo sapiens) (UniProt P35626); experiment: Inhibition of GRK3 (unknown origin) using [gamma-33P]ATP assessed as residual activity at 3 uM; procedure, shortened: as §3
[21] = target: Tyrosine-protein kinase Fyn (Homo sapiens, UniProt P06241); experiment: Inhibition of FYN (unknown origin) using [gamma-33P]ATP assessed as residual activity at 3 uM
[22] = target: Vascular endothelial growth factor receptor 1 (Homo sapiens) (UniProt P17948); experiment: Inhibition of FLT1 (unknown origin) using [gamma-33P]ATP assessed as residual activity at 3 uM; procedure, shortened: as §2
[23] = target: Fibroblast growth factor receptor 1 (Homo sapiens) (UniProt P11362); experiment: Inhibition of FGFR1 (unknown origin) using [gamma-33P]ATP assessed as residual activity at 3 uM; procedure, shortened: as §2
[24] = target: Ephrin type-A receptor 7 (Homo sapiens) (UniProt Q15375); experiment: Inhibition of EPHA7 (unknown origin) using [gamma-33P]ATP assessed as residual activity at 3 uM; procedure, shortened: as §2
[25] = target: Ephrin type-A receptor 5 (Homo sapiens) (UniProt P54756); experiment: Inhibition of EPHA5 (unknown origin) using [gamma-33P]ATP assessed as residual activity at 3 uM; procedure, shortened: as §2
[26] = target: cAMP-dependent protein kinase catalytic subunit PRKX (Homo sapiens) (UniProt P51817); experiment: Inhibition of PRKX (unknown origin) using [gamma-33P]ATP assessed as residual activity at 3 uM
[27] = target: Serine/threonine-protein kinase PLK3 (Homo sapiens) (UniProt Q9H4B4); experiment: Inhibition of PLK3 (unknown origin) using [gamma-33P]ATP assessed as residual activity at 3 uM
[28] = target: Serine/threonine-protein kinase N2 (Homo sapiens) (UniProt Q16513); experiment: Inhibition of PKN2 (unknown origin) using [gamma-33P]ATP assessed as residual activity at 3 uM
[29] = target: Protein kinase C beta type (Homo sapiens) (UniProt P05771); experiment: Inhibition of PKCb2 (unknown origin) using [gamma-33P]ATP assessed as residual activity at 3 uM
[30] = target: Dual specificity tyrosine-phosphorylation-regulated kinase 1B (Homo sapiens) (UniProt Q9Y463); experiment: Inhibition of DYRK1B (unknown origin) using [gamma-33P]ATP assessed as residual activity at 3 uM; procedure, shortened: as §2
[31] = target: Platelet-derived growth factor receptor beta (Homo sapiens) (UniProt P09619); experiment: Inhibition of PDGFRb (unknown origin) using [gamma-33P]ATP assessed as residual activity at 3 uM

Sequence of Ribosomal protein S6 kinase alpha-3 (Homo sapiens) (P51812 whole entry): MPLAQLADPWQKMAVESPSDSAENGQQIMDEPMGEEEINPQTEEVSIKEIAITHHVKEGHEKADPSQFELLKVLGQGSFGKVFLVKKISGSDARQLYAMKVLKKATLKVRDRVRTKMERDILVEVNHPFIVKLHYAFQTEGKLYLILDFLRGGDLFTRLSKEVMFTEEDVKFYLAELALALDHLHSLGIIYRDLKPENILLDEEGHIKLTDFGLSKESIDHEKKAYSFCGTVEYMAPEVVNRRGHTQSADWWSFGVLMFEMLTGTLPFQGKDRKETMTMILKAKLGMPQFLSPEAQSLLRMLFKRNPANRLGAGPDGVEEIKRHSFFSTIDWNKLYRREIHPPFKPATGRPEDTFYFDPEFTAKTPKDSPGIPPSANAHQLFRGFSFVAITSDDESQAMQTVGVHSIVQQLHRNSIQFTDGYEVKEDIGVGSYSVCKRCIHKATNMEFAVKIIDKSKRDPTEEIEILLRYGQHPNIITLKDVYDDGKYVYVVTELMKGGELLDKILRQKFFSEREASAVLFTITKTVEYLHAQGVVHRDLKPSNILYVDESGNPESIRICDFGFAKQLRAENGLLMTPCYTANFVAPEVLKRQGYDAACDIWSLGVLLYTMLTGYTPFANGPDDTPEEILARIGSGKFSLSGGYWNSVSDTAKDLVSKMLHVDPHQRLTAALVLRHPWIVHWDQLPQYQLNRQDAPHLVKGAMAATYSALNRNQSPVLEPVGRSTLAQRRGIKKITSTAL
Sequence of Serine/threonine-protein kinase PLK3 (Homo sapiens) (Q9H4B4 whole entry, looked up): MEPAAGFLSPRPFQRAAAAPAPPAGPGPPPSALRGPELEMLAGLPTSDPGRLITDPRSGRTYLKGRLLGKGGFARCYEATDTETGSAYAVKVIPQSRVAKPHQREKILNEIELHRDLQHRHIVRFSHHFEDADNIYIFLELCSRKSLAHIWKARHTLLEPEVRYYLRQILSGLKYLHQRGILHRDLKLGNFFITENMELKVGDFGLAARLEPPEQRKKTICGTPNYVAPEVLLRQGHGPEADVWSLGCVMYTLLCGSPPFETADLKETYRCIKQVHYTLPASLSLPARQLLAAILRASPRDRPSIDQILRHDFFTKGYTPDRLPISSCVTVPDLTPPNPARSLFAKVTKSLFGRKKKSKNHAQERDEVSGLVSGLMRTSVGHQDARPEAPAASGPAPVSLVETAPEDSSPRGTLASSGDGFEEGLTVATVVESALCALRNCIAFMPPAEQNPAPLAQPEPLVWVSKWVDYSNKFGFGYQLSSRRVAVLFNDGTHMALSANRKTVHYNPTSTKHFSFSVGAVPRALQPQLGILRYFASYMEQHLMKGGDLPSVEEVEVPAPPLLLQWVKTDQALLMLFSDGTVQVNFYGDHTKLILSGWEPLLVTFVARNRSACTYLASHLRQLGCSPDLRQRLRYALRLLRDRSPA
Sequence of Ribosomal protein S6 kinase alpha-2 (Homo sapiens) (Q15349 whole entry): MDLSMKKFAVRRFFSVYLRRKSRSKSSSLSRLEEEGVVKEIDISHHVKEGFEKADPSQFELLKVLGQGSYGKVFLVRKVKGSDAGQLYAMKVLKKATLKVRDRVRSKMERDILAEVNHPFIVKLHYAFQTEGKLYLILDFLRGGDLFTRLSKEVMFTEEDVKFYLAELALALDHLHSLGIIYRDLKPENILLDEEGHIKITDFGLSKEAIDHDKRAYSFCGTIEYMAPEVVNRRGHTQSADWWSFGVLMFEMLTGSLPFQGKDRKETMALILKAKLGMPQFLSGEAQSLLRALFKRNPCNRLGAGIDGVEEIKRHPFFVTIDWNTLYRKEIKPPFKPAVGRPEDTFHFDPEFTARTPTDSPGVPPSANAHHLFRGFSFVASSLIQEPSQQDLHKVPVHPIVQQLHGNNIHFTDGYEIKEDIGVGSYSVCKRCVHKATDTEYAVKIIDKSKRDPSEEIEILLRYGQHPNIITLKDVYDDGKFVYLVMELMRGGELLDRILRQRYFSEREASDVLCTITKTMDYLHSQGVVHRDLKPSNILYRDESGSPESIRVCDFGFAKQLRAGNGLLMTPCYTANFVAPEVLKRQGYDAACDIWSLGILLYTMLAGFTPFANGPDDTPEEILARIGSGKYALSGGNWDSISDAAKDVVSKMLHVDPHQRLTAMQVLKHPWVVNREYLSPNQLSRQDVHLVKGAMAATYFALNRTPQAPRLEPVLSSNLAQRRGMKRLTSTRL
Sequence of Tyrosine-protein kinase Fyn (P06241 2-537 limits assumed): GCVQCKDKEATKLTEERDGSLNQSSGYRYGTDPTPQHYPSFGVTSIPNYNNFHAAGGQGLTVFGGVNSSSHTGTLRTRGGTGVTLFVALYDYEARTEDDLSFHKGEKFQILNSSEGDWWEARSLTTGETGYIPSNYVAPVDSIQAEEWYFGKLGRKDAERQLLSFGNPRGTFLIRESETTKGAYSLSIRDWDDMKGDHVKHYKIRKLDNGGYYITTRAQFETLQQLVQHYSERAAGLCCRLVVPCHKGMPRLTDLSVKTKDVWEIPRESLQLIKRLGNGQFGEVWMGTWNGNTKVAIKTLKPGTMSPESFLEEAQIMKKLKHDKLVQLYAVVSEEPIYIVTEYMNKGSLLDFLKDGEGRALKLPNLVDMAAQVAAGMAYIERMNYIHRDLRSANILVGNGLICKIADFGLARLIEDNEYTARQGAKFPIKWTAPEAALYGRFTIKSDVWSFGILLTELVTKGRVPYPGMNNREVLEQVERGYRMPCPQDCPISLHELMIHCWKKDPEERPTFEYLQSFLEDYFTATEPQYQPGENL
Sequence of cAMP-dependent protein kinase catalytic subunit PRKX (Homo sapiens) (P51817 whole entry): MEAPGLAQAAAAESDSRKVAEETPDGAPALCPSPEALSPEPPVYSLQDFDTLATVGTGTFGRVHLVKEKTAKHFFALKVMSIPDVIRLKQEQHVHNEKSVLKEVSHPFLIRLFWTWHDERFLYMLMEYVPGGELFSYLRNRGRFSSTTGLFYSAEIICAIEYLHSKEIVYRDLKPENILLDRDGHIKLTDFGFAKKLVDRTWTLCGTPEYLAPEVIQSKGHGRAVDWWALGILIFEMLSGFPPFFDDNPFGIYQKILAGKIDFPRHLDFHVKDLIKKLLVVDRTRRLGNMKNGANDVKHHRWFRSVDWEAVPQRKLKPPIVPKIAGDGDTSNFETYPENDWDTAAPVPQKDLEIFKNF
Sequence of Ephrin type-A receptor 5 (Homo sapiens) (P54756 whole entry): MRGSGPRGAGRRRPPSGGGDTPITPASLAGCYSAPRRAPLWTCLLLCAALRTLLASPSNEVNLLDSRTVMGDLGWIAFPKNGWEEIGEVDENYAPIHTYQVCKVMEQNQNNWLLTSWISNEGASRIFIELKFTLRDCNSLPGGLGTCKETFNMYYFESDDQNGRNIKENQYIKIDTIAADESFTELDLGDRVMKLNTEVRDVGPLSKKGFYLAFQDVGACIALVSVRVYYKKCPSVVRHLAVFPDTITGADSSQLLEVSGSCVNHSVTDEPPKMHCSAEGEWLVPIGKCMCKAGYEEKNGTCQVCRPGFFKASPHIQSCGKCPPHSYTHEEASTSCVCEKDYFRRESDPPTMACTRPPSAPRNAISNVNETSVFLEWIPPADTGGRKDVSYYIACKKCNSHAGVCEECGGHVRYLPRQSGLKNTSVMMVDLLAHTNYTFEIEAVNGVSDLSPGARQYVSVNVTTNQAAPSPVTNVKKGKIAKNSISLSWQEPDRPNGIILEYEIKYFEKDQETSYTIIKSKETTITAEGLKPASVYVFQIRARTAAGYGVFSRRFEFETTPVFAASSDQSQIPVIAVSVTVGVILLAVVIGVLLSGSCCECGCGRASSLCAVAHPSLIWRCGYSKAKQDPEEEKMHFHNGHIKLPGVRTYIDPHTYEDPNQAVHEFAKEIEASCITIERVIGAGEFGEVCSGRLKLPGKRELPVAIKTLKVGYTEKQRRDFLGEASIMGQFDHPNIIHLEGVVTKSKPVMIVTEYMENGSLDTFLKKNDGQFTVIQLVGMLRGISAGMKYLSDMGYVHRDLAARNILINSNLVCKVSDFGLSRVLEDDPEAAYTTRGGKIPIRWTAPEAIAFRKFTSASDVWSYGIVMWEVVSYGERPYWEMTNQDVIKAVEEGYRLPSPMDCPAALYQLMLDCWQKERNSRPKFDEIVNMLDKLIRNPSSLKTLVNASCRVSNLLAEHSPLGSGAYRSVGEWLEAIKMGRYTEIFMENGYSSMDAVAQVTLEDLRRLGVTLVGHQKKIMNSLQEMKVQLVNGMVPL
Sequence of Ribosomal protein S6 kinase alpha-4 (Homo sapiens) (O75676 whole entry, looked up): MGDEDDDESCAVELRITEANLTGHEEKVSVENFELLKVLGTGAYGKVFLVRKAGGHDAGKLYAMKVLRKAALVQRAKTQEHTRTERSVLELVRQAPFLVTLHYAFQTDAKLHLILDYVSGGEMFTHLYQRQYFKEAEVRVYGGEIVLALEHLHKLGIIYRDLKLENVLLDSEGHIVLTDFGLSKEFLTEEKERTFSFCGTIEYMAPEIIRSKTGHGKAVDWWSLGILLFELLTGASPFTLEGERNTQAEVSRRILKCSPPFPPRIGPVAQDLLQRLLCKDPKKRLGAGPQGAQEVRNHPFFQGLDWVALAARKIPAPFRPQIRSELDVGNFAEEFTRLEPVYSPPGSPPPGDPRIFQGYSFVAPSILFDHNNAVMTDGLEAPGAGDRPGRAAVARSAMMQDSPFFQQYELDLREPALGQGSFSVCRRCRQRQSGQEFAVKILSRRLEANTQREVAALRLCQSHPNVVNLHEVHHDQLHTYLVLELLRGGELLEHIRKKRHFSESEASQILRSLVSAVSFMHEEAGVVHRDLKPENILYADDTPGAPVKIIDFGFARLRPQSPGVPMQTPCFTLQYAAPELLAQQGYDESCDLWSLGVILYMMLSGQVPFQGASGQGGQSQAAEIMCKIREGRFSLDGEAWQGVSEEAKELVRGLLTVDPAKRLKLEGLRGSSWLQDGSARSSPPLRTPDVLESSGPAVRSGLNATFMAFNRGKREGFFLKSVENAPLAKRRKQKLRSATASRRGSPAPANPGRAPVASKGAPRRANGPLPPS

CCc1ccc(-c2ccc3c(c2)-c2[nH]ncc2S(=O)(=O)N3C)cc1 was tested, and the Activity [1] was 94%, the Activity [2] was 95% and the Activity [3] was 97%. It also gave an Activity [4] of 80%, an Activity [5] of 100% and an Activity [6] of 98%. For the same molecule, the Activity [7] was 90%, the Activity [8] was 65% and the Activity [9] was 85%. The Activity [10] was 95%, the Activity [11] was 77% and the Activity [12] was 90%. For the same molecule, the Activity [13] was 63%, the Activity [14] was 93% and the Activity [15] was 101%. For the same molecule, the Activity [16] was 91%, the Activity [17] was 84% and the Activity [18] was 97%. For the same molecule, the Activity [19] was 81%, the Activity [20] was 93% and the Activity [21] was 39%. The Activity [22] was 89%, the Activity [23] was 95% and the Activity [24] was 93%. It also gave an Activity [25] of 90%, an Activity [26] of 93% and an Activity [27] of 105%. The Activity [28] was 91%, the Activity [29] was 86% and the Activity [30] was 98%. For the same molecule, the Activity [31] was 81%.
